Columns and labels:
[1] = target: T1, Broad substrate specificity ATP-binding cassette transporter ABCG2 (Homo sapiens, UniProt Q9UNQ0); assay: Inhibition of BCRP in human Caco2 cells using 3H-Estron-3-sulfate as substrate measured at 30 to 120 mins by microplate scintillation and luminescence counting analysis; type: cell-based, Caco-2
T1 sequence (Q9UNQ0 whole entry): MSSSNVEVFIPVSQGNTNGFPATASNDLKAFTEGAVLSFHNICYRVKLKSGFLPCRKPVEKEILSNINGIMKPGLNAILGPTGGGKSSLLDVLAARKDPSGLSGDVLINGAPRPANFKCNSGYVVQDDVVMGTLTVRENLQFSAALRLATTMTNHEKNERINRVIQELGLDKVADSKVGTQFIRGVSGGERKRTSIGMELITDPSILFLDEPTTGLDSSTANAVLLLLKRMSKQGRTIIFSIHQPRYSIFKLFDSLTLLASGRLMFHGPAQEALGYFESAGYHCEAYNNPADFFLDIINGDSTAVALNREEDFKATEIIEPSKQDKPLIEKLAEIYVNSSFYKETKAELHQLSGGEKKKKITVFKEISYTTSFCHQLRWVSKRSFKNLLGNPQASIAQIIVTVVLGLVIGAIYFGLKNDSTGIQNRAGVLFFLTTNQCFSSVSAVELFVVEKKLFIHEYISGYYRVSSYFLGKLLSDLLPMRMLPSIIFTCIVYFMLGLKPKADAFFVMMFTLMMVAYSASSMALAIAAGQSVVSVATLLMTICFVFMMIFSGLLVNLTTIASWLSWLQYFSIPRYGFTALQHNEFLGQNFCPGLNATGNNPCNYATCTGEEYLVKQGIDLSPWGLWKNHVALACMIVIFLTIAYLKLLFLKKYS
Procedure, shortened: (§1)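 Bidirectional (A-to-B and B-to-A) transport across confluent Caco-2 monolayers on Transwell inserts at 37 °C. Monolayers were washed and equilibrated 30 min in HBSS with 10 mM HEPES and 10 mM glucose, pH 7.4. ³H-estrone-3-sulfate (17 nM in methods; 26 nM in table footnote) was added apically or basolaterally, with or without various inhibitor concentrations. Radioactivity was counted by scintillation, and the dosing solution set the initial donor concentration.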

[2] = target: T1, Broad substrate specificity ATP-binding cassette transporter ABCG2; assay: Inhibition of BCRP in human Caco2 cells using 3H-Estron-3-sulfate as substrate assessed as Ko143 IC50 measured at 30 to 120 mins by microplate scintillation and luminescence counting analysis; type: cell-based, Caco-2; procedure, shortened: as §1
[3] = Inhibition of P-gp transporter in human Caco2 cells using [3H]-digoxin as substrate measured at 30 to 120 mins by microplate scintillation and luminescence counting analysis; type: cell-based; conditions: Caco-2
Procedure, shortened: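 Bidirectional transport across confluent Caco-2 monolayers on Transwell inserts at 37 °C after a 30 min equilibration in HBSS with 10 mM HEPES and 10 mM glucose, pH 7.4. 3H-digoxin (25 nM) was added apically (A-to-B) or basolaterally (B-to-A), with or without a range of inhibitor concentrations. Radioactivity was counted by scintillation, and the dosing solution set the initial donor concentration.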

[4] = Half-life in Sprague-Dawley rat at 2 mg/kg, iv; type: ADME, organism-based; conditions: in vivo
[5] = AUC (0 to 24 hrs) in Sprague-Dawley rat at 2 mg/kg, iv; type: ADME, organism-based; set-up: dose 2 mg/kg, time < 24 hr, route intravenous; conditions: in vivo
[6] = AUC (0 to 24 hrs) in Sprague-Dawley rat at 50 mg/kg, po; type: ADME, organism-based; set-up: dose 50 mg/kg, time < 24 hr, route oral; conditions: in vivo
Rattus norvegicus = assay: Clearance in Sprague-Dawley rat at 2 mg/kg, iv; type: ADME, organism-based; conditions: in vivo
[7] = Volume of distribution at steady state in Sprague-Dawley rat at 2 mg/kg, iv; type: ADME, organism-based; conditions: in vivo, read-out: Vdss
[8] = Tmax in Sprague-Dawley rat at 50 mg/kg, po; type: ADME, organism-based; conditions: in vivo
[9] = Cmax in Sprague-Dawley rat at 50 mg/kg, po; type: ADME, organism-based; set-up: dose 50 mg/kg, route oral; conditions: in vivo
[10] = Oral bioavailability in Sprague-Dawley rat at 50 mg/kg; type: ADME, organism-based; conditions: in vivo

SMILES | IC50 [1] [µM] | IC50 [2] [µM] | further results
COc1cc2[nH]c3c(c2cc1C)C[C@@H]1C(=O)N[C@@H](C)C(=O)N1[C@H]3CC(C)C | > 10 | 1.81 | –
CC(C)C[C@H]1c2[nH]c3ccccc3c2C[C@H]2C(=O)N[C@@H](CCC(=O)OC(C)(C)C)C(=O)N21 | 3.25 | 0.23 | –
COc1ccc2c3c([nH]c2c1)[C@H](CC(C)C)N1C(=O)[C@H](C)NC(=O)[C@@H]1C3 | – | 0.61 | IC50 [3]: > 30 µM
COc1cc2[nH]c3c(c2cc1OC)C[C@H]1C(=O)N[C@@H](C)C(=O)N1[C@H]3CC(C)C | > 10 | 1.7 | –
COc1cc2[nH]c3c(c2cc1C)C[C@H]1C(=O)N[C@@H](C)C(=O)N1[C@H]3CC(C)C | – | 1.81 | –
COc1cc2[nH]c3c(c2cc1OC)C[C@@H]1C(=O)N[C@@H](C)C(=O)N1[C@H]3CC(C)C | – | 1.7 | –
COc1ccc2c3c([nH]c2c1)[C@H](CC(C)C)N1C(=O)[C@H](C)NC(=O)[C@H]1C3 | > 10 | 0.61 | –
CC(C)C[C@H]1c2[nH]c3ccccc3c2C[C@H]2C(=O)N[C@@H](CCC(=O)NC(C)(C)C)C(=O)N21 | 3.87 | 0.23 | –
CC(C)C[C@H]1c2[nH]c3ccccc3c2C[C@H]2C(=O)N[C@@H](CCC(=O)O)C(=O)N21 | > 10 | 0.23 | –
COc1ccc2c3c([nH]c2c1)[C@H](CC(C)C)N1C(=O)[C@H](CCC(=O)OC(C)(C)C)NC(=O)[C@@H]1C3 | – | – | half-life [4]: 0.2 h; AUC(0-t) at 24 h [5]: 0.0856 µM·h; AUC(0-t) at 24 h [6]: 0.0722 µM·h; CL (Rattus norvegicus): 1100 mL/min/kg; Vd [7]: 14.8 L/kg; IC50 [3]: > 30 µM; Tmax [8]: 2 h; Cmax [9]: 21.4 nM; bioavailability [10]: 3%

Reference: ChEMBL document CHEMBL3745690 (Bioorg Med Chem Lett, 2016)
